Calls of active or inactive are those of the source. The calls are words filed in the database; no cut-off is given here.
Experiments:
[1] = Tmax in Sprague-Dawley rat at 1 mg/kg, iv measured upto 12 hrs by LC-MS/MS analysis; type: ADME, organism-based; conditions: in vivo
Method in brief: (§1)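 Six SD rats split into two groups of three, dosed 1 mg/kg IV or 10 mg/kg orally. IV blood drawn at 2, 5, 15, 30 min and 1, 2, 4, 6, 8, 12 h. Oral blood drawn at 5, 15, 30 min and 1, 2, 4, 6, 8, 12, 24 h. Serum drug measured by LC/MS/MS. Parameters are the average of three runs.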

[2] = biological target: T1, Sterol regulatory element-binding protein 1 (Homo sapiens) (UniProt P36956); assay: Induction of SREBP degradation in human HepG2 cells at 10 uM preincubated with cycloheximide for 1 hr followed by compound additon by Western blot analysis; type: cell-based
T1 sequence (whole entry): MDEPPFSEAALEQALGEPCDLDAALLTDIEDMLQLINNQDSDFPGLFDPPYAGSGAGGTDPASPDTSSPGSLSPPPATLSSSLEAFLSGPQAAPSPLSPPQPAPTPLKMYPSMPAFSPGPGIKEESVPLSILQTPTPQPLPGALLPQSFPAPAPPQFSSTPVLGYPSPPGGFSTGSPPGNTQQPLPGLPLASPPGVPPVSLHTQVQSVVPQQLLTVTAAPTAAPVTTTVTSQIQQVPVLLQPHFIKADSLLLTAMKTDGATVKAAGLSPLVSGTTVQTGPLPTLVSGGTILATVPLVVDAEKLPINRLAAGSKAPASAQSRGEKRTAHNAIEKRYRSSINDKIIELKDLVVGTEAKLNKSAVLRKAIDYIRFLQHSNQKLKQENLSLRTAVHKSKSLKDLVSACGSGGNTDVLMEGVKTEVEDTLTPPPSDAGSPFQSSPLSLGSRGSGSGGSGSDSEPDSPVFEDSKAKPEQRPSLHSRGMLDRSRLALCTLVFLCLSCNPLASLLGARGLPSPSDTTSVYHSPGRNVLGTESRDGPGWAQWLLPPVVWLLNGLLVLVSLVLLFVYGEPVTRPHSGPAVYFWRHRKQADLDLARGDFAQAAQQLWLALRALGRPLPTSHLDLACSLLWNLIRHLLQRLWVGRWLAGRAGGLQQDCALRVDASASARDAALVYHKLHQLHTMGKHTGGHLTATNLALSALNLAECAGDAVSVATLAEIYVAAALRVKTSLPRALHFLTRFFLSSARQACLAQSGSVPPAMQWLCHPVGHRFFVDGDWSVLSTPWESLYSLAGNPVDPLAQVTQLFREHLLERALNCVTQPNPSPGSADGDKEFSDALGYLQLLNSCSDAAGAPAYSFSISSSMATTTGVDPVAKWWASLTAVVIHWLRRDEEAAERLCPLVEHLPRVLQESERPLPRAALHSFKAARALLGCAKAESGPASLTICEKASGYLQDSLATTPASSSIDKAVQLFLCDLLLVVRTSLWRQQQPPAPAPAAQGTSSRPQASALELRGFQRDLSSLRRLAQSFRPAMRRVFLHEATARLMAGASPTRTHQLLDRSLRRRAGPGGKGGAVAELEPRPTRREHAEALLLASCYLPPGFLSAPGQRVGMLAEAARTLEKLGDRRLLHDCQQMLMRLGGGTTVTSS
Method in brief: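 HepG2 cells pretreated 1 h with cycloheximide at […]. Medium then switched to cycloheximide plus vehicle or compound at […] for varying times. SREBP decay rate followed by Western blot of lysates.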

[3] = Cmax in Sprague-Dawley rat at 1 mg/kg, iv measured upto 12 hrs by LC-MS/MS analysis; type: ADME, organism-based; set-up: route intravenous, dose 1 mg/kg, time <=12; conditions: in vivo; method in brief: as §1
Mus musculus = assay: Hypoglycemic activity in high fat diet-induced C57BL/6J mouse assessed as improvement in glucose tolerance at 170 to 340 mg/kg, po administered daily for 6 weeks and measured up to 120 mins by OGTT method; type: functional, organism-based; conditions: dose 170-340 mg/kg
Method in brief: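 Male C57BL/6J mice, six weeks old, fed a 45%-fat diet (HFD) for 15 weeks; chow-fed mice served as controls. Obese mice were randomized to vehicle (0.1% w/v CMC-Na) or 170 or 340 mg/kg, gavaged daily for 6 weeks while diet continued. Body weight, food intake, organ weights, serum lipids, tissue histology (H&E, Oil red O), liver SREBP blots and liver qPCR followed.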

[4] = biological target: T1, Sterol regulatory element-binding protein 1 (Homo sapiens); assay: Induction of SREBP degradation in human HepG2 cells at 10 uM preincubated with MG-132 for 1 hr followed by compound additon and measured after 4 hrs by Western blot analysis; type: cell-based
Method in brief: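 HepG2 cells pretreated 1 h with MG-132 at […]. Medium then switched to MG-132 plus vehicle or compound at […] for 4 h. SREBPs detected in lysates by Western blot.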

[5] = Clearance in Sprague-Dawley rat at 1 mg/kg, iv measured upto 12 hrs by LC-MS/MS analysis; type: ADME, organism-based; conditions: in vivo; method in brief: as §1
HepG2 = assay: Cytotoxicity against human HepG2 cells assessed as reduction in cell viability at 10 uM after 24 hrs by CCK8 assay; type: functional

Tmax [1]: 1.98 min
Activity [2]: Active
Cmax [3]: 901 ng/mL
Activity [4]: inactive
clearance [5]: 25.8 mL/min/kg
Compound: COc1ccc2c(c1OCC1CCCCC1)CN1CCc3cc4c(cc3C1C2)OCO4 (configuration not stated)
Activity (Mus musculus): Active
Activity (HepG2): 93%

From ChEMBL document CHEMBL4837214, “Design, synthesis, and biological evaluation of novel tetrahydroprotoberberine derivatives to reduce SREBPs expression for the treatment of hyperlipidemia” (Eur J Med Chem, 2021)
